The subject of experiment [1] is Escherichia coli. The experiment can be described thus: Growth inhibition of fosmidomycin resistant Escherichia coli incubated overnight by paper disc diffusion method. The class given is functional. (A growth-free zone around the sample is the usual read-out of agar diffusion tests.)
In experiment [2] the test system is Escherichia coli. The experiment in a line: Growth inhibition of Escherichia coli XL1 blue at 80 nmol/disc incubated overnight by paper disc diffusion method. The class given is functional. The essentials: (§1)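 Paper disc diffusion on E. coli XL1 Blue growing on LB-agar; 6 mm paper discs impregnated with test compound at the stated amount per disc; plates incubated overnight at 37°C, then growth inhibition read.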

Experiment [3] can be described thus: Inhibition of Escherichia coli His6-tagged DXR preincubated for 2 mins in presence of NADPH followed by DXP substrate addition. The essentials: (§2)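 Recombinant His-tagged DXR was assayed at 37°C in 50 mM Tris/HCl pH 7.5 with 3 mM MgCl2 and 2 mM DTT. The enzyme was pre-incubated for 2 min with NADPH and the inhibitor at a range of concentrations, then DXP was added to start the reaction and residual activity was measured. IC50 was read from a plot of percent residual activity versus log inhibitor concentration.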

Experiment [4] relates to Escherichia coli. The experiment can be described thus: Growth inhibition of Escherichia coli XL1 blue at 2 nmol/disc incubated overnight by paper disc diffusion method. Format: functional. A digest of the protocol: as §1
The subject of experiment [5] is Escherichia coli. The experiment can be described thus: Growth inhibition of Escherichia coli XL1 blue at 160 nmol/disc incubated overnight by paper disc diffusion method. Format: functional. A digest of the protocol: (§3)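 Paper disc diffusion assay on E. coli XL1 Blue grown in LB agar. 6 mm paper discs were impregnated with the stated amount of compound, and plates were incubated overnight at 37°C.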

The nature of experiment [6]: Inhibition of Mycobacterium smegmatis His6-tagged DXR preincubated for 2 mins in presence of NADPH followed by DXP substrate addition. Also noted: species or system Mycolicibacterium smegmatis. The essentials: as §2
In experiment [7] the test system is Escherichia coli. The experiment in a line: Growth inhibition of Escherichia coli XL1 blue at 100 nmol/disc incubated overnight by paper disc diffusion method. The class given is functional. A digest of the protocol: as §3
The test system of experiment [8] is Escherichia coli. The experiment in a line: Growth inhibition of Escherichia coli XL1 blue at 400 nmol/disc incubated overnight by paper disc diffusion method. The class given is functional. A digest of the protocol:
as §1

Experiment [9] concerns Escherichia coli. The experiment can be described thus: Activity at Escherichia coli DXR assessed as ratio of Kcat to Km […] in presence of NADPH by Lineweaver-burk plot method.

For the compound `CN(O)C(=O)CCCP(=O)(O)O`, the “diameter of the inhibition zone (DIZ)” value in the experiment on Escherichia coli [1] is on record as 18 mm; in the experiment with Escherichia coli [2], 30 mm. In addition, the IC50 (in general, the concentration that inhibits the measured activity by half) in experiment [3] was 48 nM.

Take `CC(=O)N(O)CCCP(=O)(O)O` [FR-900098]: in experiment [3], the IC50 is 4 nM. Further, the “diameter of the inhibition zone (DIZ)” value in the experiment with Escherichia coli [4] stood at 32 mm.

Take `O=CN(O)CCOP(=O)(O)O`: the “diameter of the inhibition zone (DIZ)” value in the experiment with Escherichia coli [5] was found to be 24 mm. Also, the IC50 in experiment [6] was found to be 2100 nM; in experiment [3] it was 342 nM.

For `CC(=O)N(O)CCOP(=O)(O)O`, the “diameter of the inhibition zone (DIZ)” value in the experiment with Escherichia coli [7] is reported as 27 mm. Moreover, the IC50 in experiment [6] amounted to 279 nM; in [3], 77 nM.

As to `O=C(CCCP(=O)(O)O)NO`, the IC50 in experiment [3] came to 170 nM. The “diameter of the inhibition zone (DIZ)” value with Escherichia coli [8] stood at 12 mm.

`CC(=O)[C@@H](O)[C@H](O)COP(=O)(O)O`: in the experiment with Escherichia coli [9], the kcat/Km – broadly, the turnover number divided by the Michaelis constant – is 412000 M⁻¹ s⁻¹.

Consider `O=CN(O)CCCP(=O)(O)O` [FOSMIDOMYCIN], for which the IC50 in experiment [3] was found to be 42 nM. In addition, in the experiment on Escherichia coli [4], the “diameter of the inhibition zone (DIZ)” value is 34 mm.

As to `CN(O)C(=O)CCOP(=O)(O)O`, in the experiment with Escherichia coli [5], the “diameter of the inhibition zone (DIZ)” value worked out at 20 mm. The concentration for half-maximal inhibition (IC50) stood at 233 nM in [6] and 46 nM in experiment [3].

With `O=C(CCOP(=O)(O)O)NO`, the concentration for half-maximal inhibition (IC50) in experiment [6] is 9200 nM; in experiment [3], 2600 nM. Further, the “diameter of the inhibition zone (DIZ)” value with Escherichia coli [8] is reported as less than 10 mm.

In the case of `CC(=O)[C@@H](O)[C@H](O)CCP(=O)(O)O`, the kcat/Km in the experiment on Escherichia coli [9] is 11700 M⁻¹ s⁻¹.

These data come from ChEMBL document CHEMBL3872263, “Synthesis and biological evaluation of phosphate isosters of fosmidomycin and analogs as inhibitors of Escherichia coli and Mycobacterium smegmatis 1-deoxyxylulose 5-phosphate reductoisomerases” (Bioorg Med Chem, 2017).
